Experimental data published in ChEMBL document CHEMBL1250495, “Synthesis and antimicrobial activities of novel 1H-dibenzo[a,c]carbazoles from dehydroabietic acid” (2010).
Values after ≈ are worked out from the molar mass of the structure shown.

Columns and labels:
Type in all cases: functional
Bacillus subtilis = assay: Antimicrobial activity against Bacillus subtilis CGMCC 1.1162 after 24 hrs by modified microdilution method; settings: CGMCC 1.1162, 24 h
Method in brief: (§1)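 Broth microdilution. Compounds were dissolved in 20% DMSO and serially diluted twofold, then mixed with an equal volume of bacteria in Martin's broth (~10^5 CFU/ml). Amikacin sulfate was the positive control and 20% DMSO the negative control. Wells were incubated at 37 °C for 24 h and scored visually for growth. MIC is the lowest concentration inhibiting growth.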

Staphylococcus aureus = assay: Antimicrobial activity against Staphylococcus aureus CGMCC 1.1361 after 24 hrs by modified microdilution method; settings: CGMCC 1.1361, 24 h; method in brief: as §1
Escherichia coli = assay: Antimicrobial activity against Escherichia coli CGMCC 1.1571 after 24 hrs by modified microdilution method; settings: CGMCC 1.1571, 24 h; method in brief: as §1
Pseudomonas fluorescens = assay: Antimicrobial activity against Pseudomonas fluorescens CGMCC 1.1828 after 24 hrs by modified microdilution method; settings: CGMCC 1.1828, 24 h; method in brief: as §1
Trichophyton rubrum = assay: Antimicrobial activity against Trichophyton rubrum ATCC 10218 after 48 hrs by modified microdilution method; settings: ATCC 10218, 48 h
Method in brief: (§2)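 Fungal MIC by modified microdilution. Twofold serial dilutions of compound in 20% DMSO were combined with an equal volume of inoculum in PD broth (~10^5 CFU/ml). Ketoconazole was the positive control and 20% DMSO the negative control. Plates were incubated 48 h at 28 °C and inspected for growth. MIC is the lowest concentration without visible growth.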

Candida albicans = assay: Antimicrobial activity against Candida albicans CGMCC 2.2086 after 48 hrs by modified microdilution method; settings: CGMCC 2.2086, 48 h; method in brief: as §2
Aspergillus niger = assay: Antimicrobial activity against Aspergillus niger CGMCC 3.316 after 48 hrs by modified microdilution method; settings: CGMCC 3.316, 48 h; method in brief: as §2

Compound	MIC (Bacillus subtilis) [mg/L]	MIC (Staphylococcus aureus) [mg/L]	MIC (Escherichia coli) [mg/L]	MIC (Pseudomonas fluorescens) [mg/L]	MIC (Trichophyton rubrum) [mg/L]	MIC (Candida albicans) [mg/L]	MIC (Aspergillus niger) [mg/L]
COC(=O)[C@]1(C)CCC[C@]2(C)c3ccc(C(C)C)cc3-c3[nH]c4c(C)cccc4c3[C@@H]12	> 100	> 100	> 100	> 100	> 100	> 100	> 100
CC(=O)N1CCN(c2ccc(OCC3COC(Cn4ccnc4)(c4ccc(Cl)cc4Cl)O3)cc2)CC1 (configuration not stated) [KETOCONAZOLE]	–	–	–	–	3.9 (≈ 7.34 µM)	3.9 (≈ 7.34 µM)	7.8 (≈ 14.7 µM)
COC(=O)[C@]1(C)CCC[C@]2(C)c3ccc(C(C)C)cc3CC[C@@H]12 [METHYL DEHYDROABIETATE]	> 100	62.5 (≈ 199 µM)	> 100	> 100	> 100	> 100	> 100
CCOc1ccc2[nH]c3c(c2c1)[C@H]1[C@](C)(C(=O)OC)CCC[C@]1(C)c1ccc(C(C)C)cc1-3	62.5 (≈ 140 µM)	> 100	62.5 (≈ 140 µM)	31.2 (≈ 70 µM)	62.5 (≈ 140 µM)	62.5 (≈ 140 µM)	> 100
COC(=O)[C@]1(C)CCC[C@]2(C)c3ccc(C(C)C)cc3C(=O)C[C@@H]12	31.2 (≈ 95 µM)	31.2 (≈ 95 µM)	> 100	62.5 (≈ 190 µM)	> 100	> 100	> 100
COC(=O)[C@]1(C)CCC[C@]2(C)c3ccc(C(C)C)cc3-c3[nH]c4ccc(F)cc4c3[C@@H]12	1.9 (≈ 4.53 µM)	3.9 (≈ 9.3 µM)	15.6 (≈ 37.2 µM)	7.8 (≈ 18.6 µM)	> 100	62.5 (≈ 149 µM)	> 100
COC(=O)[C@]1(C)CCC[C@]2(C)c3ccc(C(C)C)cc3-c3[nH]c4c(F)cccc4c3[C@@H]12	7.8 (≈ 18.6 µM)	31.2 (≈ 74.4 µM)	31.2 (≈ 74.4 µM)	15.6 (≈ 37.2 µM)	62.5 (≈ 149 µM)	31.2 (≈ 74.4 µM)	62.5 (≈ 149 µM)
NCC[C@H](O)C(=O)N[C@@H]1C[C@H](N)[C@@H](O[C@H]2O[C@H](CN)[C@@H](O)[C@H](O)[C@H]2O)[C@H](O)[C@H]1O[C@H]1O[C@H](CO)[C@@H](O)[C@H](N)[C@H]1O [AMIKACIN]	0.9 (≈ 1.54 µM)	0.9 (≈ 1.54 µM)	1.9 (≈ 3.24 µM)	0.9 (≈ 1.54 µM)	–	–	–
COC(=O)[C@]1(C)CCC[C@]2(C)c3ccc(C(C)C)cc3-c3[nH]c4ccccc4c3[C@@H]12	31.2 (≈ 77.7 µM)	62.5 (≈ 156 µM)	> 100	62.5 (≈ 156 µM)	> 100	> 100	> 100
COC(=O)[C@]1(C)CCC[C@]2(C)c3ccc(C(C)C)cc3-c3[nH]c4c(Cl)cccc4c3[C@@H]12	31.2 (≈ 71.6 µM)	31.2 (≈ 71.6 µM)	> 100	> 100	> 100	> 100	> 100
COC(=O)[C@]1(C)CCC[C@]2(C)c3ccc(C(C)C)cc3-c3[nH]c4ccc(OC)cc4c3[C@@H]12	62.5 (≈ 145 µM)	31.2 (≈ 72.3 µM)	> 100	> 100	> 100	62.5 (≈ 145 µM)	> 100
COC(=O)[C@]1(C)CCC[C@]2(C)c3ccc(C(C)C)cc3-c3[nH]c4ccc(Cl)cc4c3[C@@H]12	3.9 (≈ 8.95 µM)	3.9 (≈ 8.95 µM)	15.6 (≈ 35.8 µM)	31.2 (≈ 71.6 µM)	> 100	> 100	> 100
COC(=O)[C@]1(C)CCC[C@]2(C)c3ccc(C(C)C)cc3-c3[nH]c4ccc(Br)cc4c3[C@@H]12	15.6 (≈ 32.5 µM)	31.2 (≈ 64.9 µM)	31.2 (≈ 64.9 µM)	15.6 (≈ 32.5 µM)	> 100	> 100	> 100
COC(=O)[C@]1(C)CCC[C@]2(C)c3ccc(C(C)C)cc3-c3[nH]c4ccc(C)cc4c3[C@@H]12	31.2 (≈ 75.1 µM)	62.5 (≈ 150 µM)	> 100	31.2 (≈ 75.1 µM)	62.5 (≈ 150 µM)	> 100	> 100
COC(=O)[C@]1(C)CCC[C@]2(C)c3ccc(C(C)C)cc3-c3[nH]c4c(OC)cccc4c3[C@@H]12	> 100	62.5 (≈ 145 µM)	> 100	> 100	> 100	> 100	> 100
COC(=O)[C@]1(C)CCC[C@]2(C)c3ccc(C(C)C)cc3-c3[nH]c4ccc([N+](=O)[O-])cc4c3[C@@H]12	7.8 (≈ 17.5 µM)	7.8 (≈ 17.5 µM)	15.6 (≈ 34.9 µM)	15.6 (≈ 34.9 µM)	62.5 (≈ 140 µM)	31.2 (≈ 69.9 µM)	> 100
COC(=O)[C@]1(C)CCC[C@]2(C)c3ccc(C(C)C)cc3-c3[nH]c4c(Br)cccc4c3[C@@H]12	62.5 (≈ 130 µM)	> 100	> 100	62.5 (≈ 130 µM)	> 100	> 100	> 100
